The record followed here is ChEMBL document CHEMBL4196108, “5-Aroylindoles Act as Selective Histone Deacetylase 6 Inhibitors Ameliorating Alzheimer's Disease Phenotypes” (J Med Chem, 2018).

Data set [1] concerns the target T1, Protein deacetylase HDAC6 (Homo sapiens) (UniProt Q9UBN7).
T1 sequence (whole entry): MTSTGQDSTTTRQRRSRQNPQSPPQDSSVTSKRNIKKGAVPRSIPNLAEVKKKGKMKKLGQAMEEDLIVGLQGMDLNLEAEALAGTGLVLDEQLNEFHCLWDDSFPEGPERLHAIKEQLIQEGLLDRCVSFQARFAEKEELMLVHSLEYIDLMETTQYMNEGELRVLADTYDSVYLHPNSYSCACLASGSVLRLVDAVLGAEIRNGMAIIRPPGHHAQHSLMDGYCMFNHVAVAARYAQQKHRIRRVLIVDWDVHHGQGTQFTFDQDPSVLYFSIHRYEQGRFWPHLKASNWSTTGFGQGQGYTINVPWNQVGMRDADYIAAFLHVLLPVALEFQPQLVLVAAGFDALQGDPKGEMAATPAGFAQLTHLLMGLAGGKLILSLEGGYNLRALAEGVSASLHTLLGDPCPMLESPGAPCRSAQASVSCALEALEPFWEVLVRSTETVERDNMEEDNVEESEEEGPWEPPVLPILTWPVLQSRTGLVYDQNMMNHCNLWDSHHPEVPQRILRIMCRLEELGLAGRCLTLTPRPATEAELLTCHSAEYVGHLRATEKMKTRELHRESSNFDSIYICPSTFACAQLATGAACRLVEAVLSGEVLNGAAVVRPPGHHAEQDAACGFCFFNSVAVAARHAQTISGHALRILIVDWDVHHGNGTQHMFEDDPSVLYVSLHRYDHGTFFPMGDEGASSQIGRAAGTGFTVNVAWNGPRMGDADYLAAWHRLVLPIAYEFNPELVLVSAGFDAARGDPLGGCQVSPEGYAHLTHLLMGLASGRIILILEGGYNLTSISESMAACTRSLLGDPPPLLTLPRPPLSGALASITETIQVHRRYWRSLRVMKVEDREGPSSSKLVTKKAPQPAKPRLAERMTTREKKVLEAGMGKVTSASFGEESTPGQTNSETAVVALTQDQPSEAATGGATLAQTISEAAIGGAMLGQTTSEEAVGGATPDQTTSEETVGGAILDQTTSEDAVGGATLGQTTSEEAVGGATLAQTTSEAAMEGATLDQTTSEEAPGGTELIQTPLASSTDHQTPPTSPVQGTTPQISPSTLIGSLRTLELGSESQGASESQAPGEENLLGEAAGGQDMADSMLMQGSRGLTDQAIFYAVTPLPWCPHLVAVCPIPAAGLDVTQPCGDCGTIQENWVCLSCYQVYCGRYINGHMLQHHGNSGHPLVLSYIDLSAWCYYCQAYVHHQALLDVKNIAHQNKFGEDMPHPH
Kind of data set: Inhibition of HDAC6 in human SH-SY5Y cells transfected with pCAX FLAG APP and pRK5-EGFP-Tau P301L plasmids assessed as suppression of phosphorylated tau P301L mutant-induced apoptosis by measuring accumulation at sub-G1 phase at 1 uM after 24 hrs by propidium iodide staining-based flow cytometry (reference value: 22.01%). The arrangement: scale not given: the % may be the effect or the level left. Type of data set: cell-based.

The target in data set [2] is T2, Protein deacetylase HDAC6 (Mus musculus) (UniProt Q9Z2V5).
T2 sequence (whole entry): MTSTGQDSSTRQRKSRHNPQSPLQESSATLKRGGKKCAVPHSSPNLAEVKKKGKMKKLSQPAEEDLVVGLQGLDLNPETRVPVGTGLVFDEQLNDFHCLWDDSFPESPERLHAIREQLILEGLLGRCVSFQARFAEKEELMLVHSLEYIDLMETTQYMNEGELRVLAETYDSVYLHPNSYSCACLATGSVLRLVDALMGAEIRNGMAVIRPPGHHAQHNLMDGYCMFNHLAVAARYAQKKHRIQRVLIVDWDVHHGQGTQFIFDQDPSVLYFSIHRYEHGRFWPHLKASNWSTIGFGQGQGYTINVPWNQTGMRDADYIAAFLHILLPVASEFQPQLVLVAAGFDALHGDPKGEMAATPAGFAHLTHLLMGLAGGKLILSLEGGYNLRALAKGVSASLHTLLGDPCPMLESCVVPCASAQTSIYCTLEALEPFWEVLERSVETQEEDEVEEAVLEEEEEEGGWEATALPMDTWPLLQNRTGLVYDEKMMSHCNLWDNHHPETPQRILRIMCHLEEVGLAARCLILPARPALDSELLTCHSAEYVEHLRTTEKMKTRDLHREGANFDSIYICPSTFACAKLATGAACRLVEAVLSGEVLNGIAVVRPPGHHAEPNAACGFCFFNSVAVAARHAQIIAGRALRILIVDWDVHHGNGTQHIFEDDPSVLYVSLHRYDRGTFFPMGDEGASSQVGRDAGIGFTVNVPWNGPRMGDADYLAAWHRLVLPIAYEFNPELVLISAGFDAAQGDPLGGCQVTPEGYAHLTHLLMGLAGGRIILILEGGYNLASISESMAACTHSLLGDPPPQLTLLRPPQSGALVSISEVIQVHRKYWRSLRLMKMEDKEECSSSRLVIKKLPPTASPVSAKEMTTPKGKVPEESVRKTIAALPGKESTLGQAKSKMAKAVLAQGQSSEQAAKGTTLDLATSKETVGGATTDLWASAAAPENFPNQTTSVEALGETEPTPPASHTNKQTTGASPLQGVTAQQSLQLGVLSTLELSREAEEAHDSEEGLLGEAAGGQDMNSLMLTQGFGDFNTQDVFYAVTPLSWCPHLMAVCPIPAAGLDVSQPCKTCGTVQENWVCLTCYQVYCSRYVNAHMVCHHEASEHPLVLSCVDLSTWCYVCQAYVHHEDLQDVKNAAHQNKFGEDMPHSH
Kind of data set: Inhibition of HDAC6 in mouse Neuro-2a cells transfected with pCAX FLAG APP and pRK5-EGFP-Tau P301L plasmids assessed as inhibition of Tau P301L mutant phosphorylation at Ser404 residue at 1 uM after 24 hrs by Western blot analysis. Type of data set: cell-based. The procedure, abridged: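 SH-SY5Y or Neuro-2a cells cotransfected 24 h with pCAX APP695 and pRK5-EGFP-Tau P301L, then treated 24 h at 1 µM. 20 µg lysate protein immunoblotted for APP and phospho-tau Ser396/Ser404. Mean ± STD of three independent experiments; Student's t-test.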

Another data set deals with Mus musculus. Kind of data set: In vivo inhibition of HDAC6 in 3xTg-AD transgenic mouse brain hippocampal CA1 region assessed as downregulation of […] expression of beta-amyloid at 50 mg/kg, po administered daily for 3 months by Western blot analysis. Type of data set: functional, organism-based. In general terms: In western blotting, separated proteins are transferred to a membrane and probed.

For data set [3], the target named is T1, Protein deacetylase HDAC6 (Homo sapiens). The experiment in a line: Inhibition of HDAC6 in human SH-SY5Y cells transfected with pCAX FLAG APP and pRK5-EGFP-Tau P301L plasmids assessed as increase in polyubiquitinated protein level at 0.01 to 1 uM after 24 hrs by immunoblot analysis. Type of data set: cell-based. The procedure, abridged: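 SH-SY5Y cells transfected 24 h with APP695/Tau P301L plasmids, then treated; whole lysates immunoblotted for polyubiquitin complexes.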

The nature of data set [4]: Drug uptake in Sprague-Dawley rat brain at 50 mg/kg, po after 3 hrs by HPLC-MS/MS analysis. Type of data set: ADME, organism-based. To be noted: read-out: Drug uptake.

Calls of active or inactive are those of the source. The calls are words filed in the database; no cut-off is given here.

For `COc1ccc(C(=O)c2ccc3c(ccn3Cc3ccc(C(=O)NO)cc3)c2)cc1`, the Activity in data set [1] turned out to be 11.5%. Besides, the inhibition result (in data set [2]; with Mus musculus; in data set [3]) was “Active” in each case. Further, the concentration at 3 h in data set [4] turned out to be 6.3 ng/g.
